Activity calls are given as the source filed them. The calls are words filed in the database; no cut-off is given here.
What was measured:
[1] = target: T1, Nuclear receptor subfamily 1 group I member 2 (Homo sapiens, UniProt O75469); experiment: Transactivation of human PXR transfected in HEK cells at 20 uM by luciferase reporter gene assay relative to 12.5 uM rifampin; type: cell-based; conditions: hek293, 20 µM
T1 sequence (O75469 whole entry): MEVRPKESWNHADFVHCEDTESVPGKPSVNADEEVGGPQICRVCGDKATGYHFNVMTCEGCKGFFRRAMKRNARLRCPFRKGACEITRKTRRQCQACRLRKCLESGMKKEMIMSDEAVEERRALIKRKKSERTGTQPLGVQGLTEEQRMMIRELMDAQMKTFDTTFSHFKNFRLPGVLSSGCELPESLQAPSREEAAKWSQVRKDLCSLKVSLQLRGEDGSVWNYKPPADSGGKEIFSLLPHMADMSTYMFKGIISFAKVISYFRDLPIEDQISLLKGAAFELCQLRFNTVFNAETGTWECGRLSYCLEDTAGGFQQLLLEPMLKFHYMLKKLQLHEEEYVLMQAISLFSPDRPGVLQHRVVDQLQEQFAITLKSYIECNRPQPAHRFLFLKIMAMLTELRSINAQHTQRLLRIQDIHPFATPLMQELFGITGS
Outline: (§1)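 HEK cells transfected with human PXR fused to a firefly luciferase reporter. Luciferase activity is expressed as percent of the 12.5 µM rifampin response. Run in triplicate; SEM reported.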

[2] = target: T2, PXR (nuclear receptor subfamily 1 group I member 2) (Homo sapiens, UniProt O75469); experiment: Transactivation of human PXR transfected in HEK cells at 2 uM by luciferase reporter gene assay relative to 12.5 uM rifampin; type: cell-based; conditions: HEK293 cells transfected with human PXR, read-out: Activity; outline: as §1
T2 sequence (O75469 whole entry): T1 sequence (O75469 whole entry)

[3] = Oral bioavailability in rat at 5 mg/kg; type: ADME, organism-based; conditions: in vivo
[4] = target: T3, 11-beta-hydroxysteroid dehydrogenase type 1 (Canis lupus familiaris, UniProt Q5XX84); experiment: Inhibition of dog 11beta-HSD1 expressed in CHO cells assessed as conversion of cortisone to cortisol by ELISA; type: cell-based
T3 sequence (Q5XX84 whole entry): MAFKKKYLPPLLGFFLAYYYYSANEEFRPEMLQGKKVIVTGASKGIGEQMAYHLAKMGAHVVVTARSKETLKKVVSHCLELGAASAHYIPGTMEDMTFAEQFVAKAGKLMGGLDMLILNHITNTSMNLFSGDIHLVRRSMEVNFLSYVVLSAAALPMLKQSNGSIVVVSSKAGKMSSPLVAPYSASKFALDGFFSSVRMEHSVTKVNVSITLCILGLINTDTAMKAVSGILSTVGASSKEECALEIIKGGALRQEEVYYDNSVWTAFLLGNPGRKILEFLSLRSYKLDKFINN
Outline: (§2)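 CHO cells stably overexpressing the species 11β-HSD1, 30000 per well, seeded 1 day before. Rinsed in HEPES glucose buffer pH 7.4 with 0.1% DMSO. Compound 0.1 nM–10 µM final, 60 min at 37 °C. Cortisone then added (100 nM final) at 37 °C: mouse 45 min, dog 1.5 h, rat and monkey 2 h. Cortisol measured by ELISA.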

[5] = Volume of distribution at steady state in rat at 2 mg/kg, iv and 5 mg/kg, po; type: ADME, organism-based; conditions: in vivo, read-out: Vdss
[6] = Volume of distribution at steady state in mouse at 2 mg/kg, iv and 10 mg/kg, po; type: ADME, organism-based; conditions: in vivo, read-out: Vdss
Cynomolgus monkey [7] = experiment: Plasma concentration in cynomolgus monkey at 30 mg/kg, po; type: ADME, organism-based, Macaca fascicularis; set-up: dose 30 mg/kg, route oral; conditions: in vivo
Outline: (§3)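 Male cynomolgus monkeys, at least four per group, given a single nasal-gastric dose in 1% Tween 80, 47.5% Ora-Plus, 51.5% water. Plasma collected 2 h post-dose and snap-frozen.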

[8] = target: T4, 11-beta-hydroxysteroid dehydrogenase 1 (Homo sapiens, UniProt P28845); experiment: Inhibition of human 11beta-HSD1 expressed in CHO cells assessed as conversion of cortisone to cortisol by ELISA; type: cell-based
T4 sequence (P28845 whole entry): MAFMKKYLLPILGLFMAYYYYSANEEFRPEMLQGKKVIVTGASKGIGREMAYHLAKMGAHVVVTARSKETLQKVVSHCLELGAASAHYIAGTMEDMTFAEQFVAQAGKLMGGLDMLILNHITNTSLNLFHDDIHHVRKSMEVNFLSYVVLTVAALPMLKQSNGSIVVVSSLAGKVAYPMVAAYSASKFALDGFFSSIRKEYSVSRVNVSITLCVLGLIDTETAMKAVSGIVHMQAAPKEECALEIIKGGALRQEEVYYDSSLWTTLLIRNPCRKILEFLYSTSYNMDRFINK

[9] = target: T5, 11-beta-hydroxysteroid dehydrogenase 1 (Mus musculus, UniProt P50172); experiment: Inhibition of mouse recombinant 11beta-HSD1 expressed in Escherichia coli using [3H]cortisone by scintillation proximity assay
T5 sequence (P50172 whole entry): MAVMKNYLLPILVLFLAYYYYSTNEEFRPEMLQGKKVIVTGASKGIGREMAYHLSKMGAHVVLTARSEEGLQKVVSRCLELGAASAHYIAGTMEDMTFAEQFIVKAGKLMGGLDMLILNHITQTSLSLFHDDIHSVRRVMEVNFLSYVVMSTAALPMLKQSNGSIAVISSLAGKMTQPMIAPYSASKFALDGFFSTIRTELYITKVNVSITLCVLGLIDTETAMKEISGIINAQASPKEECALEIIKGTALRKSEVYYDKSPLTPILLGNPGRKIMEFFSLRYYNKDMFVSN
Outline: (§4)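 Purified enzyme expressed in E. coli, dog at 20 nM final and mouse at 5 nM. [3H]cortisone 100 nM, NADPH 200 µM, in 50 mM Tris-HCl, 1 mM EDTA, pH 7.2. 1 h at room temperature, then stopped with 18β-glycyrrhetinic acid. Anticortisol antibody and antimouse SPA beads added for 30 min; read by scintillation counting. Ki derived.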

[10] = Half life in monkey at 2 mg/kg, iv; type: ADME, organism-based, Macaca mulatta; set-up: dose 2 mg/kg, route intravenous; conditions: rhesus monkey, in vivo
[11] = Inhibition of monkey 11beta-HSD1 expressed in CHO cells assessed as conversion of cortisone to cortisol by ELISA; type: cell-based, Macaca mulatta; outline: as §2
Cytochrome P450 3A4 [12] = target: T6, Cytochrome P450 3A4 (Homo sapiens, UniProt P08684); experiment: Induction of CYP3A4 activity in cryopreserved human hepatocytes from male DJV donars with no adverse medical history or substance or alcohol abuse at 20 uM relative to 20 uM rifampin
T6 sequence (P08684 whole entry): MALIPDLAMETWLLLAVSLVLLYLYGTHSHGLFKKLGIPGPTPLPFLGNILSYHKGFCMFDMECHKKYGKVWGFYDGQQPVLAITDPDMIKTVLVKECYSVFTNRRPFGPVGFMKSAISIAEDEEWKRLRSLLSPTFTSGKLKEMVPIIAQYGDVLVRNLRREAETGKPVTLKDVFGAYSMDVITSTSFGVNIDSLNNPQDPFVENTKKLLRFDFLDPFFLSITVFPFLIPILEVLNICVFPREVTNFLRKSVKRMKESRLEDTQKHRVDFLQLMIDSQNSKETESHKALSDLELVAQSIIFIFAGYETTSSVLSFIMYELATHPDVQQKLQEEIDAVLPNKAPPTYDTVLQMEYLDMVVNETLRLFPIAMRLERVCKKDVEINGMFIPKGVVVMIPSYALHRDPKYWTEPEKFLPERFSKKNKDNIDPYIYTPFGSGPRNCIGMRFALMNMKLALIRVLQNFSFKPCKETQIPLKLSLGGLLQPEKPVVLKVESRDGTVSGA

[13] = AUC (0 to infinity) in mouse at 10 mg/kg, po; type: ADME, organism-based; set-up: dose 10 mg/kg, route oral, time infinity; conditions: plasma
Hepatocyte [14] = experiment: Induction of CYP3A4 in cryopreserved human hepatocytes from female NPV donars with history of tobacco and substance usage assessed as mRNA expression at 20 uM relative to 20 uM rifampin; type: functional
[15] = Volume of distribution at steady state in dog at 2 mg/kg, iv and 5 mg/kg, po; type: ADME, organism-based, Canis lupus familiaris; conditions: in vivo, read-out: Vdss
Outline: (§5)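 Dog PK: intravenous 2 mg kg^-1 in 10% dimethylacetamide, 23% water, 67% PEG 400; oral 5 mg kg^-1 in 1% Tween 80, 47.5% OraPlus, 51.5% water.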

Cynomolgus monkey [16] = experiment: Inhibition of 11beta-HSD1 in mesenteric fat of cynomolgus monkey assessed as conversion of [3H]cortisone to [3H]cortisol at 30 mg/kg, po after 2 hrs; type: functional, organism-based; set-up: dose 30 mg/kg; conditions: Macaca fascicularis
Outline: (§6)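 Male cynomolgus monkeys, at least four per group, given a single nasal-gastric dose in 1% Tween 80/47.5% Ora-Plus/51.5% water. Plasma and mesenteric fat taken 2 h post-dose and snap-frozen. About 50 mg fat pieces, in triplicate, incubated 1 h at 37 °C in KRP buffer pH 7.4 containing 3H-cortisone. 3H-cortisol in the medium quantified by SPA with anti-cortisol antibody beads.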

[17] = target: T7, 11-beta-hydroxysteroid dehydrogenase 1 (Rattus norvegicus, UniProt P16232); experiment: Inhibition of rat recombinant 11beta-HSD1 expressed in Escherichia coli using [3H]cortisone by scintillation proximity assay
T7 sequence (P16232 whole entry): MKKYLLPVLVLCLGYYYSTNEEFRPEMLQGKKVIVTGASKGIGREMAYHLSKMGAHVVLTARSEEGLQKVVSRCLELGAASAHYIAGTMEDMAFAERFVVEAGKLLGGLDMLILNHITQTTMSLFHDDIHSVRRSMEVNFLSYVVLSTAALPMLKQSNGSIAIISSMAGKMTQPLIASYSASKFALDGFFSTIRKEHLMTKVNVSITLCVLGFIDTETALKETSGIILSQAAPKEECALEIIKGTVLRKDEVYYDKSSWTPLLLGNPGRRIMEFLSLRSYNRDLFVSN

Cynomolgus monkey [18] = experiment: Plasma concentration in cynomolgus monkey at 3 mg/kg, po; type: ADME, organism-based, Macaca fascicularis; set-up: dose 3 mg/kg, route oral; conditions: in vivo; outline: as §3
Cynomolgus monkey [19] = experiment: Inhibition of 11beta-HSD1 in mesenteric fat of cynomolgus monkey assessed as conversion of [3H]cortisone to [3H]cortisol at 3 mg/kg, po after 2 hrs; type: functional, organism-based; set-up: dose 3 mg/kg; conditions: Macaca fascicularis; outline: as §6
[20] = AUC (0 to infinity) in dog at 5 mg/kg, po; type: ADME, organism-based, Canis lupus familiaris; set-up: time infinity, dose 5 mg/kg, route oral; conditions: plasma
[21] = Half life in dog at 2 mg/kg, iv; type: ADME, organism-based, Canis lupus familiaris; set-up: dose 2 mg/kg, route intravenous; conditions: in vivo; outline: as §5
[22] = Volume of distribution at steady state in monkey at 2 mg/kg, iv and 10 mg/kg, po; type: ADME, organism-based, Macaca mulatta; conditions: rhesus monkey, in vivo, read-out: Vdss
[23] = target: T7, 11-beta-hydroxysteroid dehydrogenase 1; experiment: Inhibition of rat 11beta-HSD1 expressed in CHO cells assessed as conversion of cortisone to cortisol by ELISA; type: cell-based; outline: as §2
[24] = AUC (0 to infinity) in rat at 5 mg/kg, po; type: ADME, organism-based; set-up: time infinity, dose 5 mg/kg, route oral; conditions: plasma
[25] = AUC (0 to infinity) in monkey at 10 mg/kg, po; type: ADME, organism-based, Macaca mulatta; set-up: time infinity, dose 10 mg/kg, route oral; conditions: rhesus monkey, plasma
[26] = Half life in rat at 2 mg/kg, iv; type: ADME, organism-based; set-up: dose 2 mg/kg, route intravenous; conditions: in vivo
[27] = Fraction unbound in cynomolgus monkey plasma protein; type: ADME, cell-free, Macaca fascicularis
[28] = target: T4, 11-beta-hydroxysteroid dehydrogenase 1; experiment: Inhibition of human recombinant 11beta-HSD1 expressed in Escherichia coli using [3H]cortisone by scintillation proximity assay
[29] = Oral bioavailability in dog at 5 mg/kg; type: ADME, organism-based, Canis lupus familiaris; conditions: in vivo
[30] = target: T5, 11-beta-hydroxysteroid dehydrogenase 1; experiment: Inhibition of mouse 11beta-HSD1 expressed in CHO cells assessed as conversion of cortisone to cortisol by ELISA; type: cell-based; outline: as §2
Hepatocyte [31] = experiment: Induction of CYP3A4 in cryopreserved human hepatocytes from male DJV donars with no adverse medical history or substance or alcohol abuse assessed as mRNA expression at 20 uM relative to 20 uM rifampin; type: functional
[32] = Inhibition of monkey recombinant 11beta-HSD1 expressed in Escherichia coli using [3H]cortisone by scintillation proximity assay; set-up: species or system Macaca mulatta
[33] = Oral bioavailability in monkey at 10 mg/kg; type: ADME, organism-based, Macaca mulatta; conditions: rhesus monkey, in vivo
Cytochrome P450 3A4 [34] = target: T6, Cytochrome P450 3A4; experiment: Induction of CYP3A4 activity in cryopreserved human hepatocytes from female NPV donars with history of tobacco and substance usage at 20 uM relative to 20 uM rifampin
[35] = Clearance in rat at 2 mg/kg, iv and 5 mg/kg, po; type: ADME, organism-based; conditions: in vivo
[36] = Clearance in mouse at 2 mg/kg, iv and 10 mg/kg, po; type: ADME, organism-based; conditions: in vivo
[37] = Oral bioavailability in mouse at 10 mg/kg; type: ADME, organism-based; conditions: in vivo
[38] = Clearance in monkey at 2 mg/kg, iv and 10 mg/kg, po; type: ADME, organism-based, Macaca mulatta; conditions: rhesus monkey, in vivo
[39] = Half life in mouse at 2 mg/kg, iv; type: ADME, organism-based; set-up: dose 2 mg/kg, route intravenous; conditions: in vivo
[40] = target: T3, 11-beta-hydroxysteroid dehydrogenase type 1; experiment: Inhibition of dog recombinant 11beta-HSD1 expressed in Escherichia coli using [3H]cortisone by scintillation proximity assay; outline: as §4
[41] = Clearance in dog at 2 mg/kg, iv and 5 mg/kg, po; type: ADME, organism-based, Canis lupus familiaris; conditions: in vivo; outline: as §5

C[C@H](NC1=NC(=O)C(C)(c2ccc(C(=O)N3CCCC3)cc2)S1)c1ccc(F)cc1 (stereo partly specified)
Activity [1]: 35% | activity at 2 µM [2]: 4.1%

C[C@H](NC1=NC(=O)[C@](C)(C(C)(C)O)S1)c1ccc(F)cc1
bioavailability [3]: 56% | IC50 [4]: 45 nM | Vd [5]: 2.5 L/kg | Vd [6]: 1.4 L/kg | concentration (Cynomolgus monkey [7]): 26 µM | IC50 [8]: 34 nM | Ki [9]: 100 nM | half-life [10]: 2.2 h | IC50 [11]: 42 nM | Activity (Cytochrome P450 3A4 [12]): 17% | AUC(0-inf) [13]: 6500 ng·h/mL | Activity (Hepatocyte [14]): 13% | Vd [15]: 0.88 L/kg | Activity (Cynomolgus monkey [16]): Active | Ki [17]: 300 nM | concentration (Cynomolgus monkey [18]): 4.9 µM | Activity (Cynomolgus monkey [19]): Active | AUC(0-inf) [20]: 54000 ng·h/mL | half-life [21]: 7.3 h | Vd [22]: 1.9 L/kg | IC50 [23]: 340 nM | AUC(0-inf) [24]: 9200 ng·h/mL | AUC(0-inf) [25]: 5700 ng·h/mL | half-life [26]: 5.6 h | fraction unbound [27]: 0.108 | Ki [28]: 35 nM | bioavailability [29]: 91% | IC50 [30]: 140 nM | Activity (Hepatocyte [31]): 45% | Activity [1]: 6% | Ki [32]: 48 nM | bioavailability [33]: 65% | Activity (Cytochrome P450 3A4 [34]): 10% | clearance [35]: 5.17 mL/min/kg | clearance [36]: 26.7 mL/min/kg | bioavailability [37]: 100% | clearance [38]: 20 mL/min/kg | half-life [39]: 3.3 h | Ki [40]: 12 nM | clearance [41]: 1.42 mL/min/kg

C[C@H](NC1=NC(=O)C(C)(c2ccc(C(N)=O)cc2)S1)c1ccc(F)cc1 (stereo partly specified)
Activity [1]: 9.3% | activity at 2 µM [2]: 0.8%

C[C@H](NC1=NC(=O)C(C)(c2ccc(C3(C(N)=O)CC3)cc2)S1)c1ccc(F)cc1 (stereo partly specified)
Activity [1]: 97% | activity at 2 µM [2]: 6.7%
